Measured values taken from publication PMC8790780 (Chemistry (Weinheim an der Bergstrasse, Germany), 2021).

How the values were obtained:
[1] = tested on: HT29 cells; assay: Cell viability assay; format: cell-based; settings: Homo sapiens, HT-29, 72 h, read-out: HT29 [IC50 in μM]
[2] = tested on: NCI-H1299 cells; assay: Cell viability assay; format: cell-based; settings: Homo sapiens, NCI-H1299, 72 h, read-out: NCI—H1299 [IC50 in μM]
[3] = target: Hsp90β (Homo sapiens, UniProt P08238); assay: Fluorescence polarization; format: binding; settings: for binding affinity for Hsp90β (in words): FP assay, SAR discussion; for Selectivity: Hsp90β versus Hsp90α, from FP IC50 values
Hsp90β, sequence (P08238 whole entry): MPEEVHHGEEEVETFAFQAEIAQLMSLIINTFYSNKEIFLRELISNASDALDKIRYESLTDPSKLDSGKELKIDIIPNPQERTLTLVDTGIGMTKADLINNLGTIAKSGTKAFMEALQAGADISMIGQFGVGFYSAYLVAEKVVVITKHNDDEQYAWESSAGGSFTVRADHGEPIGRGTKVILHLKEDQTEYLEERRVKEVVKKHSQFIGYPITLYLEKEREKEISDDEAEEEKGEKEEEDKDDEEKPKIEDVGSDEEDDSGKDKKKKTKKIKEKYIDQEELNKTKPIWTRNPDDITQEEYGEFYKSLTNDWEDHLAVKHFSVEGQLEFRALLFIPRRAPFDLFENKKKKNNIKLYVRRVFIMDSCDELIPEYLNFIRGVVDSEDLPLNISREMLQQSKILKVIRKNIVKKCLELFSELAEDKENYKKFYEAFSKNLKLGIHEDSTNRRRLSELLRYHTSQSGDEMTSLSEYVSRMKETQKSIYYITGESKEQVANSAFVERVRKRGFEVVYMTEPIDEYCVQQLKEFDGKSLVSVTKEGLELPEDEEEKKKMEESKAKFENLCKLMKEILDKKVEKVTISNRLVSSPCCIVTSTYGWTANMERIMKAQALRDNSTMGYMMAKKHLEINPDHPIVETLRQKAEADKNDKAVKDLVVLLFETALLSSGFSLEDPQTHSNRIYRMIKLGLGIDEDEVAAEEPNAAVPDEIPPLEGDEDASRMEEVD

[4] = target: Hsp90α (Homo sapiens, UniProt P07900); assay: Fluorescence polarization; format: binding; settings: for binding affinity for Hsp90α (in words): FP assay, SAR discussion
[5] = tested on: Hsp90 client proteins in HT-29 cell line; assay: Western blot analysis of client proteins in HT-29 cell lysates; format: cell-based, human; settings: HT-29, 24 h, 5-50 μM
Procedure, shortened: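 HT29 cells grown in RPMI with 10% FBS and 1% Pen-Strep. At ~70% confluence they were treated for 24 h with test compound (5, 10, 20, 30, 40, 50 μM) or GDA 500 nM. Cells were lysed in RIPA with protease/phosphatase inhibitors and spun 12,000g for 25 min at 4°C. BCA-normalized protein was run on 10% SDS-PAGE, transferred to PVDF, and detected with specific antibodies, HRP secondary and chemiluminescence.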

## CC(C)c1cc(C(=O)N2Cc3ccccc3C2)c(O)c2c1C(=O)CC2 [Compound 29b, 4-Hydroxy-5-(isoindoline-2-carbonyl)-7-isopropyl-2,3-dihydro-1H-inden-1-one]
[1]
  IC50: 21.7 ± 2.6 µM
[2]
  IC50: 10 ± 3.28 µM
[3]
  IC50: 0.15 ± 0.04 µM
  binding affinity for Hsp90β (in words): strong affinity
[4]
  IC50: 0.79 ± 0.14 µM
  binding affinity for Hsp90α (in words): strong affinity

## CC(C)c1cc(C(=O)N2Cc3ccccc3C2)c(O)c2c1C(=O)C(F)C2 (stereo not shown) [Compound 42, 2-fluoro-4-hydroxy-5-(isoindoline-2-carbonyl)-7-isopropyl-2,3-di-hydro-1H-inden-1-one]
[1]
  IC50: 58.3 ± 1.51 µM
[2]
  IC50: 20.6 ± 0.28 µM
[3]
  IC50: 0.34 ± 0.01 µM
  Selectivity: 7.1
[4]
  IC50: 2.42 ± 0.07 µM

## CC(C)c1cc(C(=O)N2Cc3ccccc3C2)c(O)c2c1CCCC2=O [Compound 59a, 8-hydroxy-7-(isoindoline-2-carbonyl)-5-isopropyl-3,4-dihydronaphthalen-1(2H)-one]
[1]
  IC50: 51.2 ± 2.23 µM
[2]
  IC50: 83.3 ± 1.31 µM
[3]
  IC50: > 100 µM
[4]
  IC50: > 100 µM

## CC1Cc2c(O)c(C(=O)N3Cc4ccccc4C3)cc(C(C)C)c2C1=O (stereo not shown) [Compound 40, 4-Hydroxy-5-(isoindoline-2-carbonyl)-7-isopropyl-2-methyl-2,3-di-hydro-1H-inden-1-one]
[1]
  IC50: 60.2 ± 0.63 µM
[2]
  IC50: 59 ± 1.78 µM
[3]
  IC50: 8.83 ± 1.48 µM
  Selectivity: >11
[4]
  IC50: > 100 µM

## CC(C)c1cc(C(=O)N2Cc3ccccc3C2)c(O)c2[nH]nnc12 [Compound 20, (7-Hydroxy-4-isopropyl-1H-benzo[d][1,2,3]triazol-6-yl)(isoindolin-2-yl)methanone]
[1]
  IC50: > 100 µM
[2]
  IC50: 75 ± 21.4 µM
[3]
  IC50: > 100 µM
[4]
  IC50: > 100 µM

## CC(C)c1cc(C(=O)N2Cc3ccccc3C2)c(O)c2cc[nH]c12 [Compound 18, (4-hydroxy-7-isopropyl-1H-indol-5-yl)(isoindolin-2-yl)methanone]
[1]
  IC50: 62 ± 1.42 µM
[2]
  IC50: > 100 µM
[3]
  IC50: > 100 µM
[4]
  IC50: > 100 µM

## CC(C)c1cc(C(=O)N2Cc3ccccc3C2)c(O)c2c1C(=C(F)F)CC2 [Compound 45, (1-(difluoromethylene)-4-hydroxy-7-isopropyl-2,3-dihydro-1H-inden-5-yl)(isoindolin-2-yl)methanone]
[3]
  IC50: > 100 µM
  binding affinity for Hsp90β (in words): did not display good affinity
[4]
  IC50: > 100 µM
  binding affinity for Hsp90α (in words): did not display good affinity

## CON=C1CCc2c(O)c(C(=O)N3Cc4ccccc4C3)cc(C(C)C)c21 [Compound 52, (4-hydroxy-7-isopropyl-1-(methoxyimino)-2,3-dihydro-1H-inden-5-yl)(isoindolin-2-yl)methanone]
[1]
  IC50: 51.2 ± 2.23 µM
[2]
  IC50: 86 ± 7.7 µM
[3]
  IC50: > 100 µM
[4]
  IC50: > 100 µM

## CC(C)c1cc(C(=O)N2Cc3ccccc3C2)c(O)c2c1CCC2 [Compound 31, (4-hydroxy-7-isopropyl-2,3-dihydro-1H-inden-5-yl)(isoindolin-2-yl)methanone]
[1]
  IC50: 59.33 ± 0.18 µM
[2]
  IC50: 58.1 ± 0.34 µM
[3]
  IC50: 5.23 ± 0.13 µM
  binding affinity for Hsp90β (in words): poor binding affinity
  Selectivity: > 19.1
[4]
  IC50: > 100 µM

## CC(C)c1cc(C(=O)N2Cc3ccccc3C2)c(O)c2c1C(=NO)CC2 [Compound 51, (4-hydroxy-1-(hydroxyimino)-7-isopropyl-2,3-dihydro-1H-inden-5-yl)(isoindolin-2-yl)methanone]
[1]
  IC50: 51.2 ± 2.23 µM
[2]
  IC50: 33.7 ± 1.78 µM
[3]
  IC50: > 100 µM
[4]
  IC50: > 100 µM

## CC(C)c1cc(C(=O)N2Cc3ccccc3C2)c(O)c2c1C(=O)C(C)(C)C2 [Compound 41, 4-hydroxy-5-(isoindoline-2-carbonyl)-7-isopropyl-2,2-dimethyl-2,3-dihydro-1H-inden-1-one]
[1]
  IC50: 54.3 ± 1.32 µM
[2]
  IC50: 51.31 ± 0.15 µM
[3]
  IC50: > 100 µM
  binding affinity for Hsp90β (in words): not tolerated
[4]
  IC50: > 100 µM

## CC(C)c1cc(C(=O)N2Cc3ccccc3C2)c(O)c2nc[nH]c12 [Compound 21, (4-Hydroxy-7-isopropyl-1H-benzo[d]imidazol-5-yl)(isoindolin-2-yl) methanone]
[1]
  IC50: 93.7 ± 2.67 µM
[2]
  IC50: 60 ± 10.5 µM
[3]
  IC50: 0.45 ± 0.15 µM
  Selectivity: 4.9
[4]
  IC50: 2.22 ± 0.19 µM

## CC(C)c1cc(C(=O)N2Cc3ccccc3C2)c(O)c2c1CCC2=O [Compound 29a, 7-hydroxy-6-(isoindoline-2-carbonyl)-4-isopropyl-2,3-dihydro-1H-inden-1-one]
[1]
  IC50: 63.5 ± 1.69 µM
[2]
  IC50: 67.6 ± 4.13 µM
[3]
  IC50: > 100 µM
  binding affinity for Hsp90β (in words): did not exhibit affinity
[4]
  IC50: > 100 µM
  binding affinity for Hsp90α (in words): did not exhibit affinity

## CC(C)c1cc(C(=O)N2Cc3ccccc3C2)c(O)c2c1C(=O)C=C2 [Compound 50, 4-hydroxy-5-(isoindoline-2-carbonyl)-7-isopropyl-1H-inden-1-one]
[1]
  IC50: 2.33 ± 0.48 µM
[2]
  IC50: 1.53 ± 0.16 µM
[3]
  IC50: 6.75 ± 0.01 µM
[4]
  IC50: 43.1 ± 11.5 µM

## CC(C)c1cc(C(=O)N2Cc3ccccc3C2)c(O)c2ccoc12 [Compound 5, (4-Hydroxy-7-isopropylbenzofuran-5-yl)(isoindolin-2-yl) methanone]
[1]
  IC50: 18.8 ± 2.6 µM
[2]
  IC50: 17.5 ± 0.42 µM
[3]
  IC50: 0.27 ± 0.09 µM
  selectivity for Hsp90β versus Hsp90α: ~ 370 fold
  Selectivity: > 370
[4]
  IC50: > 100 µM
  binding affinity for Hsp90α (in words): no measurable affinity
[5]
  Erk5 total level: decreased at higher concentrations
  Her-2 total level: decreased at higher concentrations
  Hsp70 level: appear to be induced
  survivin protein expression level (Hsp90α-dependent client): remained unaffected until higher concentrations
[5]; dose dependent
  Akt protein level (Hsp90β-dependent client): induced the degradation
  CDK4 protein level (Hsp90β-dependent client): induced the degradation

## C=C1Cc2c(O)c(C(=O)N3Cc4ccccc4C3)cc(C(C)C)c2C1=O [Compound 46, 4-hydroxy-5-(isoindoline-2-carbonyl)-7-isopropyl-2-methylene-2,3-dihydro-1H-inden-1-one]
[1]
  IC50: 66.5 ± 1.35 µM
[2]
  IC50: 68.2 ± 1.2 µM
[3]
  IC50: > 100 µM
  binding affinity for Hsp90β (in words): did not display good affinity
[4]
  IC50: > 100 µM
  binding affinity for Hsp90α (in words): did not display good affinity

## CC(C)c1cc(C(=O)N2Cc3ccccc3C2)c(O)c2c1C(=O)CCC2 [Compound 59b, 5-hydroxy-6-(isoindoline-2-carbonyl)-8-isopropyl-3,4-dihydronaphthalen-1(2H)-one]
[3]
  IC50: > 100 µM
[4]
  IC50: > 100 µM

## CC(C)c1cc(C(=O)N2Cc3ccccc3C2)c(O)c2cn[nH]c12 [Compound 19, (4-Hydroxy-7-isopropyl-1H-indazol-5-yl)(isoindolin-2-yl) methanone]
[1]
  IC50: > 100 µM
[2]
  IC50: > 100 µM
[3]
  IC50: > 100 µM
[4]
  IC50: > 100 µM

## CC(C)c1cc(C(=O)N2Cc3ccccc3C2)c(O)c2c1CC=C2 [Compound 32a, (4-Hydroxy-7-isopropyl-1H-inden-5-yl)(isoindolin-2-yl)methanone]
[1]
  IC50: 51.8 ± 2.18 µM
[2]
  IC50: 46.1 ± 1.11 µM
[3]
  IC50: 8.29 ± 0.17 µM
  Selectivity: >12
[4]
  IC50: > 100 µM

## CC(C)c1cc(C(=O)N2Cc3ccccc3C2)c(O)c2c1C(=O)C(C(F)(F)F)C2 (stereo not shown) [Compound 44, 4-Hydroxy-5-(isoindoline-2-carbonyl)-7-isopropyl-2-(trifluoromethyl)-2,3-dihydro-1H-inden-1-one]
[1]
  IC50: 75.29 ± 0.66 µM
[2]
  IC50: 57.8 ± 8.01 µM
[3]
  IC50: 19.6 ± 2.2 µM
  Selectivity: >5
[4]
  IC50: > 100 µM

## CC(C)c1cc(C(=O)N2Cc3ccccc3C2)c(O)c2c1C(=O)C(F)(F)C2 [Compound 43, 2,2-difluoro-4-hydroxy-5-(isoindoline-2-carbonyl)-7-isopropyl-2,3-dihydro-1H-inden-1-one]
[1]
  IC50: > 100 µM
[2]
  IC50: > 100 µM
[3]
  IC50: 18.2 ± 1.3 µM
  binding affinity for Hsp90β (in words): poor affinity
  Selectivity: >5
[4]
  IC50: > 100 µM

## CC(C)c1cc(C(=O)N2Cc3ccccc3C2)c(O)c2c1C=CC2 [Compound 32b, (7-hydroxy-4-isopropyl-1H-inden-6-yl)(isoindolin-2-yl)methanone]
[1]
  IC50: 47.4 ± 2.94 µM
[2]
  IC50: 41.4 ± 1.2 µM
[3]
  IC50: 1.86 ± 0.11 µM
  Selectivity: > 53
[4]
  IC50: > 100 µM
